Results taken from ChEMBL document CHEMBL1133699, “Phenyl beta-methoxyacrylates: a new antimalarial pharmacophore” (J Med Chem, 2000).
≈ marks a conversion by molar mass, not a printed value.

What was measured:
[1] = Effective dose was determined in vivo for 50% parasite (Plasmodium berghei) reduction in the male albino mice after oral administration; assay type: functional; settings: Mus musculus
Procedure, shortened: (§1)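 Mice 25 ± 2 g infected iv on day 0 with 2×10^7 P. berghei ANKA-infected donor erythrocytes. Compound dissolved or suspended in 7% Tween-80, 3% ethanol in water, single dose 24 h post-infection (0.01 mL/g), 3 mice/group. Giemsa blood smears at day 3 (72 h post-infection). Parasitemia counted microscopically; reduction calculated versus untreated controls (=100%). ED50/90 determined by dose titration.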

[2] = Effective dose was determined in vivo for 50% parasite (Plasmodium berghei) reduction in the male albino mice after subcutaneous administration; assay type: functional; settings: Mus musculus, sc; for ED90: in the assay text read “90% parasite” for “50% parasite”; procedure, shortened: as §1
[3] = Effective dose was determined in vivo for 90% parasite (Plasmodium berghei) reduction in the male albino mice after oral administration; assay type: functional; settings: Mus musculus; procedure, shortened: as §1
[4] = Growth inhibition of Plasmodium berghei was tested in vivo in male albino mice (Mus musculus) after oral administration of a dose of 10 mg/kg; assay type: functional; settings: read-out: GI; procedure, shortened: as §1
[5] = Growth inhibition of Plasmodium berghei was tested in vivo in male albino mice (Mus musculus) after subcutaneous administration of a dose of 10 mg/kg; assay type: functional; settings: sc, read-out: GI; procedure, shortened: as §1
[6] = system: Plasmodium falciparum; test: In vitro antimalarial activity against chloroquine-sensitive Plasmodium falciparum NF54; assay type: functional, organism-based
Procedure, shortened: (§2)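 Asynchronous P. falciparum cultured in human type A+ erythrocytes, RPMI 1640 with 0.5% AlbuMAX, 25 mM HEPES, 25 mM NaHCO3 (pH 7.3), hypoxanthine, neomycin; 37 °C, 3% O2/4% CO2/93% N2. Compounds were dissolved in DMSO and titrated in duplicate over a 64-fold range. Initial parasitemia was 0.75% at 2.5% hematocrit. Growth was read by [3H]hypoxanthine incorporation, with label added 16 h before the end. IC50 was taken by linear interpolation.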

[7] = system: Plasmodium falciparum; test: In vitro antimalarial activity against chloroquine-resistant Plasmodium falciparum K1; assay type: functional, organism-based; procedure, shortened: as §2
[8] = Growth inhibition of Plasmodium berghei was tested in vivo in male albino mice (Mus musculus) after oral administration of a dose of 50 mg/kg; assay type: functional; settings: read-out: GI; procedure, shortened: as §1
[9] = Growth inhibition of Plasmodium berghei was tested in vivo in male albino mice (Mus musculus) after subcutaneous administration of a dose of 50 mg/kg; assay type: functional; settings: sc, read-out: GI; procedure, shortened: as §1
[10] = Growth inhibition of Plasmodium berghei was tested in vivo in male albino mice (Mus musculus) after oral administration of a dose of 100 mg/kg; assay type: functional; settings: read-out: GI; procedure, shortened: as §1
[11] = Growth inhibition of Plasmodium berghei was tested in vivo in male albino mice (Mus musculus) after subcutaneous administration of a dose of 100 mg/kg; assay type: functional; settings: sc, read-out: GI; procedure, shortened: as §1
[12] = Effective dose was determined in vivo for 90% parasite (Plasmodium berghei) reduction in the male albino mice after subcutaneous administration; assay type: functional; settings: Mus musculus, sc; procedure, shortened: as §1

SMILES | IC50 [6] | IC50 [7] | inhibition in vivo at 100 mg/kg [10] | inhibition in vivo at 100 mg/kg [11] | further results
CO/C=C(/C(=O)OC)c1ccccc1/C=C/C=C/c1ccc(Cl)cc1Cl | 0.03 ng/mL (≈ 0.0771 nM) | 0.1 ng/mL (≈ 0.257 nM) | – | – | ED50 [1]: 1.07 mg/kg; ED50 [2]: 0.69 mg/kg; ED90 [2]: 1.8 mg/kg; ED90 [3]: 4.03 mg/kg; inhibition in vivo at 10 mg/kg [4]: 100%; inhibition in vivo at 10 mg/kg [5]: 100%
CO/C=C(/C(=O)OC)c1ccccc1/C=C/C=C/c1ccccc1 | 0.8 ng/mL (≈ 2.5 nM) | 3.7 ng/mL (≈ 11.5 nM) | – | – | inhibition in vivo at 50 mg/kg [8]: 0%; inhibition in vivo at 50 mg/kg [9]: 0%
CO/C=C(/C(=O)OC)c1ccccc1/C=C/C=C/c1ccc(Cl)cc1 | 0.52 ng/mL (≈ 1.47 nM) | 2 ng/mL (≈ 5.64 nM) | – | – | inhibition in vivo at 50 mg/kg [8]: 0%; inhibition in vivo at 50 mg/kg [9]: 0%
CO/C=C(/C(=O)OC)c1cccc(/C=C/C=C/c2ccc(C(F)(F)F)cc2C(F)(F)F)c1 | 176 ng/mL (≈ 385 nM) | 396 ng/mL (≈ 869 nM) | 0% | 0% | –
CO/C=C(/C(=O)OC)c1ccccc1CO/N=C(\C)c1ccccc1C(F)(F)F | 0.17 ng/mL (≈ 0.417 nM) | 0.65 ng/mL (≈ 1.6 nM) | 0% | 0% | –
CO/C=C(/C(=O)OC)c1ccccc1/C=C/c1ccc(-c2ccccc2C(F)(F)F)o1 | 0.39 ng/mL (≈ 0.91 nM) | 1.8 ng/mL (≈ 4.2 nM) | – | – | –
CO/C=C(/C(=O)OC)c1ccccc1/C=C/CSc1ccccc1C(F)(F)F | 1.75 ng/mL (≈ 4.28 nM) | 2.51 ng/mL (≈ 6.15 nM) | 46% | 91% | –
CO/C=C(/C(=O)OC)c1ccccc1CCCCc1ccccc1C(F)(F)F | 0.54 ng/mL (≈ 1.38 nM) | 1.53 ng/mL (≈ 3.9 nM) | 82% | 99% | –
CO/N=C(/C(=O)OC)c1ccccc1/C=C/C=C/c1ccccc1C(F)(F)F | 0.4 ng/mL (≈ 1.03 nM) | 1.4 ng/mL (≈ 3.6 nM) | 46% | 44% | –
CO/C=C(/C(=O)OC)c1ccccc1CSc1ccccc1C(F)(F)F | 5.5 ng/mL (≈ 14.4 nM) | 29 ng/mL (≈ 75.8 nM) | 0% | 0% | –
CO/C=C(/C(=O)OC)c1ccccc1/C=C/C=C/c1ccccc1C(F)(F)F | 0.06 ng/mL (≈ 0.154 nM) | 0.15 ng/mL (≈ 0.386 nM) | – | – | inhibition in vivo at 10 mg/kg [4]: 99%; inhibition in vivo at 10 mg/kg [5]: 100%
CO/N=C(\C(=O)OC)c1ccccc1C#CC#Cc1ccccc1C(F)(F)F | 10.8 ng/mL (≈ 28 nM) | 25.8 ng/mL (≈ 67 nM) | 0% | 0% | –
CO/C=C(/C(=O)OC)c1ccccc1/C=C/C=C/c1cccc(OC)c1[N+](=O)[O-] | 0.11 ng/mL (≈ 0.278 nM) | 0.58 ng/mL (≈ 1.47 nM) | – | – | –
CO/N=C(/C(=O)OC)c1ccccc1CCCCc1ccccc1C(F)(F)F | 6.4 ng/mL (≈ 16.3 nM) | 15 ng/mL (≈ 38.1 nM) | 0% | 0% | –
CO/C=C(/C(=O)OC)c1ccccc1/C=C/C=C/c1ccccc1Cl | 0.09 ng/mL (≈ 0.254 nM) | 0.39 ng/mL (≈ 1.1 nM) | – | – | inhibition in vivo at 10 mg/kg [4]: 41%; inhibition in vivo at 10 mg/kg [5]: 77%
CO/C=C(/C(=O)OC)c1ccc(/C=C/C=C/c2ccc(C(F)(F)F)cc2C(F)(F)F)cc1 | > 5000 ng/mL | > 5000 ng/mL | 0% | 0% | –
CO/N=C(/C(=O)OC)c1ccccc1C#CC#Cc1ccccc1C(F)(F)F | 1390 ng/mL (≈ 3600 nM) | 2280 ng/mL (≈ 5910 nM) | 0% | 0% | –
CO/C=C(/C(=O)OC)c1ccccc1/C=C/C=C/c1cccc(Br)c1 | 6.1 ng/mL (≈ 15.3 nM) | 31.4 ng/mL (≈ 78.6 nM) | – | – | inhibition in vivo at 50 mg/kg [8]: 0%; inhibition in vivo at 50 mg/kg [9]: 0%
CO/C=C(/C(=O)OC)c1ccccc1/C=C/C=C/c1ccc(F)cc1Cl | 0.06 ng/mL (≈ 0.161 nM) | 0.19 ng/mL (≈ 0.51 nM) | – | – | inhibition in vivo at 10 mg/kg [4]: 92%; inhibition in vivo at 10 mg/kg [5]: 100%
CO/N=C(/C(=O)OC)c1ccccc1-c1ccc(-c2ccccc2C(F)(F)F)s1 | 23.7 ng/mL (≈ 56.5 nM) | 60.8 ng/mL (≈ 145 nM) | 0% | 0% | –
CO/C=C(/C(=O)OC)c1ccccc1/C=C/C=C/c1cccc(C(F)(F)F)c1 | 7.8 ng/mL (≈ 20.1 nM) | 16.7 ng/mL (≈ 43 nM) | – | – | inhibition in vivo at 50 mg/kg [8]: 0%; inhibition in vivo at 50 mg/kg [9]: 0%
CO/C=C(/C(=O)OC)c1ccccc1/C=C/C=C/c1ccc(C)cc1C | 0.03 ng/mL (≈ 0.0861 nM) | 0.05 ng/mL (≈ 0.143 nM) | – | – | ED50 [1]: 1.11 mg/kg; ED50 [2]: 0.33 mg/kg; ED90 [2]: 0.72 mg/kg; ED90 [3]: 2.65 mg/kg; inhibition in vivo at 10 mg/kg [4]: 100%; inhibition in vivo at 10 mg/kg [5]: 100%
CO/C=C(/C(=O)OC)c1ccccc1/C=C/c1ccccc1C(F)(F)F | 3.01 ng/mL (≈ 8.31 nM) | 7.8 ng/mL (≈ 21.5 nM) | 0% | 0% | –
CO/C=C(/C(=O)OC)c1ccccc1/C=C/C=C/c1ccccc1C#N | 0.52 ng/mL (≈ 1.51 nM) | 1.6 ng/mL (≈ 4.63 nM) | 0% | 0% | –
CO/C=C(/C(=O)OC)c1ccccc1/C=C/C=C/c1cccc(F)c1 | 1.5 ng/mL (≈ 4.43 nM) | 8.4 ng/mL (≈ 24.8 nM) | – | – | inhibition in vivo at 50 mg/kg [8]: 0%; inhibition in vivo at 50 mg/kg [9]: 0%
CO/C=C(/C(=O)OC)c1ccccc1/C=C/C=C/c1ccc(C(F)(F)F)cc1C(F)(F)F | 0.06 ng/mL (≈ 0.131 nM) | 0.13 ng/mL (≈ 0.285 nM) | – | – | inhibition in vivo at 10 mg/kg [4]: 100%; inhibition in vivo at 10 mg/kg [5]: 100%
O=C1C(O)=C([C@H]2CC[C@H](c3ccc(Cl)cc3)CC2)C(=O)c2ccccc21 [ATOVAQUONE] | 0.11 ng/mL (≈ 0.3 nM) | 0.41 ng/mL (≈ 1.12 nM) | – | – | ED50 [1]: 0.05 mg/kg; ED50 [2]: 0.04 mg/kg; ED90 [3]: 0.1 mg/kg; ED90 [12]: 0.9 mg/kg
CCN(CC)CCCC(C)Nc1ccnc2cc(Cl)ccc12 (stereo not drawn) [CHLOROQUINE] | – | – | – | – | ED50 [1]: 2.4 mg/kg; ED50 [2]: 1.5 mg/kg; ED90 [3]: 5 mg/kg; ED90 [12]: 3.3 mg/kg
